Test results: ChEMBL document CHEMBL4196020, “Original antileishmanial hits: Variations around amidoximes” (Eur J Med Chem, 2018)

What was measured:
[1] = Selectivity index, ratio of CC50 for cytotoxicity against Balb/c mouse peritoneal macrophages to IC50 for antileishmanial activity against Leishmania amazonensis MHOM/BR/77/LTB0016 promastigotes; assay type: toxicity; settings: read-out: Ratio CC50/IC50
Summary of the method: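 SI calculated as macrophage CC50 divided by promastigote IC50. Both values come from 72 h assays: macrophages in RPMI at 37 °C and promastigotes in Schneider's medium at 26 °C with resazurin read-out.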

Leishmania amazonensis [2] = assay: Antileishmanial activity against Leishmania amazonensis MHOM/BR/77/LTB0016 promastigotes after 72 hrs by resazurin dye based assay; assay type: functional, organism-based; settings: MHOM/BR/77/LTB0016, 72 h
Summary of the method: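 Promastigotes grown in Schneider's insect medium with 10% HIFCS, started at 1.0×10^6 cells/mL with or without a range of compound concentrations, 26 °C for 72 h. Viability read by resazurin. IC50 by logarithmic regression. Three independent experiments in triplicate, mean ± SD.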

[3] = Cytotoxicity against Balb/c mouse peritoneal macrophages assessed as reduction in cell viability after 72 hrs by resazurin assay; assay type: cell-based, Peritoneal macrophage
Summary of the method: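 Peritoneal cells collected by lavage in RPMI 1640 with 10% HIFCS, 2 mM L-glutamine, 1 mM pyruvate, streptomycin and penicillin. Adjusted to 1.0×10^6 cells/mL, plated in triplicate, 1 h at 37 °C in 5% CO2, non-adherent cells washed off. […] Three independent experiments, mean ± SD.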

Leishmania amazonensis [4] = assay: Antileishmanial activity against Leishmania amazonensis MHOM/BR/77/LTB0016 amastigotes infected in Balb/c mouse peritoneal macrophages after 72 hrs by hematological dye based light microscopic method; assay type: functional, organism-based; settings: MHOM/BR/77/LTB0016, 72 h
Summary of the method: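 Resident BALB/c peritoneal macrophages plated at 1×10^6/mL in RPMI, 1 h at 37 °C in 5% CO2, non-adherent cells washed off. Infected with stationary-phase promastigotes at 3:1 parasite/macrophage for 4 h, free parasites washed off, compounds added for 72 h. Slides stained with hematological dye, infected cells and amastigotes counted in at least 100 macrophages per sample. IC50 by nonlinear regression. Three independent experiments.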

[5] = Solubility of the compound in Schneider's insect medium supplemented with 10% HIFCS; assay type: physicochemical
[6] = Solubility of the compound in RPMI 1640 medium; assay type: physicochemical

Row | SMILES | IC50 (Leishmania amazonensis [4]) | solubility [5] | solubility [6] | selectivity ratio [1] | IC50 (Leishmania amazonensis [2]) | CC50 at 72 h [3]
1 | CC1(Cc2ccc(-c3ccccc3)c(F)c2)CC(S(=O)(=O)c2ccc(F)cc2)=C(c2ccc(/C(N)=N/O)cc2)O1 (stereo unspecified) | – | – | – | 2 | 12.2 µM | 24.5 µM
2 | CC1(Cc2ccc(-c3ccccc3)cc2)CC(S(=O)(=O)c2ccc(F)cc2)=C(c2ccc(/C(N)=N/O)cc2)O1 (stereo unspecified) | – | – | – | 2.3 | 14.8 µM | 33.9 µM
3 | CCC1(CC)CC(S(=O)(=O)c2ccc(F)cc2)=C(c2ccc(/C(N)=N/O)cc2)O1 | – | – | – | 3 | 30.2 µM | 91.4 µM
4 | N=C(N)c1ccc(OCCCCCOc2ccc(C(=N)N)cc2)cc1 [PENTAMIDINE] | – | – | – | 1.5 | 5.7 µM | –
5 | CC1(Cc2ccc([N+](=O)[O-])cc2)CC(S(=O)(=O)c2ccc(F)cc2)=C(c2ccc(/C(N)=N/O)cc2)O1 (stereo unspecified) | – | – | – | 5.8 | 16.7 µM | 97.4 µM
6 | CC1(C/C=C/c2ccc(C(F)(F)F)cc2)CC(S(=O)(=O)c2ccc(F)cc2)=C(c2ccc(/C(N)=N/O)cc2)O1 (stereo unspecified) | – | – | – | 2.6 | 17.2 µM | 43.9 µM
7 | CC1(Cc2cccc([N+](=O)[O-])c2)CC(S(=O)(=O)c2ccc(F)cc2)=C(c2ccc(/C(N)=N/O)cc2)O1 (stereo unspecified) | – | – | – | 7.5 | 11.6 µM | 86.6 µM
8 | COc1cc(CC2(C)CC(S(=O)(=O)c3ccc(F)cc3)=C(c3ccc(/C(N)=N/O)cc3)O2)cc(OC)c1OC (stereo unspecified) | – | – | – | 2 | 45.6 µM | 92.3 µM
9 | Cc1ccc(CC2(C)CC(S(=O)(=O)c3ccc(F)cc3)=C(c3ccc(/C(N)=N/O)cc3)O2)cc1 (stereo unspecified) | – | – | – | 2.3 | 23.2 µM | 54.4 µM
10 | N/C(=N\O)c1ccc(C2=C(S(=O)(=O)c3ccc(F)cc3)CC3(CCCCC3)O2)cc1 | – | – | – | 1.9 | 49.5 µM | 92.9 µM
11 | CC1(Cc2cc(C(F)(F)F)cc(C(F)(F)F)c2)CC(S(=O)(=O)c2ccc(F)cc2)=C(c2ccc(/C(N)=N/O)cc2)O1 (stereo unspecified) | – | – | – | 8 | 5.4 µM | 43.1 µM
12 | CC1(Cc2cccc(C(F)(F)F)c2)CC(S(=O)(=O)c2ccc(F)cc2)=C(c2ccc(/C(N)=N/O)cc2)O1 (stereo unspecified) | – | – | – | 7.4 | 6.7 µM | 49.8 µM

The next lines start with results.

Row | IC50 (Leishmania amazonensis [4]) | solubility [5] | solubility [6] | SMILES | selectivity ratio [1] | IC50 (Leishmania amazonensis [2]) | CC50 at 72 h [3]
13 | 6.7 µM | – | – | Cc1cccc(CC2(C)CC(S(=O)(=O)c3ccc(F)cc3)=C(c3ccc(/C(N)=N/O)cc3)O2)c1 (stereo unspecified) | 19.9 | 5.6 µM | 112 µM
14 | – | Insoluble | – | CC1(Cc2ccc(/C(N)=N/O)cc2)CC(S(=O)(=O)c2ccc(F)cc2)=C(c2ccc(/C(N)=N/O)cc2)O1 (stereo unspecified) | – | > 100 µM | 42.2 µM
15 | – | Insoluble | Insoluble | CC1(Cc2cccc(CO)c2)CC(S(=O)(=O)c2ccc(F)cc2)=C(c2ccc(/C(N)=N/O)cc2)O1 (stereo unspecified) | – | > 100 µM | > 100 µM
16 | > 20 µM | – | – | CC1(Cc2ccc(C(F)(F)F)cc2)CC(S(=O)(=O)c2ccc(F)cc2)=C(c2ccc(/C(N)=N/O)cc2)O1 (stereo unspecified) | 12.6 | 8.2 µM | 103 µM
17 | – | Insoluble | – | CC1(Cc2cccc(/C(N)=N/O)c2)CC(S(=O)(=O)c2ccc(F)cc2)=C(c2ccc(/C(N)=N/O)cc2)O1 (stereo unspecified) | – | > 100 µM | 50.2 µM
18 | – | Insoluble | Insoluble | CC1(Cc2ccc(CO)cc2)CC(S(=O)(=O)c2ccc(F)cc2)=C(c2ccc(/C(N)=N/O)cc2)O1 (stereo unspecified) | – | > 100 µM | > 100 µM
19 | – | – | Insoluble | CC1(Cc2ccccc2)CC(S(=O)(=O)c2ccc(F)cc2)=C(c2cccc(/C(N)=N/O)c2)O1 (stereo unspecified) | > 2.7 | 74.7 µM | > 200 µM
20 | – | – | Insoluble | COc1ccc(CC2(C)CC(S(=O)(=O)c3ccc(F)cc3)=C(c3ccc(/C(N)=N/O)cc3)O2)cc1 (stereo unspecified) | > 4.2 | 24 µM | > 100 µM
21 | 7.2 µM | – | – | Cc1ccccc1CC1(C)CC(S(=O)(=O)c2ccc(F)cc2)=C(c2ccc(/C(N)=N/O)cc2)O1 (stereo unspecified) | 37 | 2.1 µM | 77.6 µM
22 | 9.3 µM | – | – | CC1(Cc2ccccc2Br)CC(S(=O)(=O)c2ccc(F)cc2)=C(c2ccc(/C(N)=N/O)cc2)O1 (stereo unspecified) | 12 | 9.1 µM | 109 µM
23 | 10.2 µM | – | – | CC1(Cc2ccccc2C(F)(F)F)CC(S(=O)(=O)c2ccc(F)cc2)=C(c2ccc(/C(N)=N/O)cc2)O1 (stereo unspecified) | 21.9 | 4.8 µM | 105 µM
24 | 7.9 µM | – | – | CC1(Cc2ccccc2)CC(S(=O)(=O)c2ccc(F)cc2)=C(c2ccc(/C(N)=N/O)cc2)O1 (stereo unspecified) | 18.9 | 5.4 µM | 102 µM
